According to ChEMBL document CHEMBL1129936, “Water soluble furoxan derivatives as NO prodrugs” (J Med Chem, 1997):

Legend:
Rattus norvegicus [1] = species on record: Rattus norvegicus; assay: Relaxation of endothelium […] strips of rat aorta precontracted with noradrenaline in presence of 10 uM HbO2; assay type: functional
Procedure, shortened: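 Rat aortic strips in Krebs at 37 °C (95% O2-5% CO2, pH 7.4), precontracted with 1 µM noradrenaline and exposed to oxyhemoglobin 10 µM for at least 10 min before the vasodilator was added. Oxyhemoglobin came from bovine hemoglobin reduced with excess sodium dithionite at 4 °C. Relaxation concentration-response curves gave EC50.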

[2] = Nitric oxide released from prodrug in the presence of cysteine
Procedure, shortened: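 Compound at 10^-4 M final was incubated 1 h at 37 °C, pH 7.4, with a 50-fold molar excess of cysteine (1:50). Nitrite was read by the Griess reaction at 540 nm after 10 min at room temperature against nitrite standards (10-80 nmol/mL). Given as percent NO2- (mol/mol) ± SEM.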

Rattus norvegicus [3] = species on record: Rattus norvegicus; assay: Relaxation of endothelium […] strips of rat aorta precontracted with noradrenaline; assay type: functional
Procedure, shortened: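 Rat aortic strips in Krebs solution at 37 °C, gassed 95% O2-5% CO2 (pH 7.4), equilibrated 1 h, then contracted with noradrenaline 1 µM (submaximal). Cumulative concentration-response curves for relaxation gave EC50.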

[4] = Nitric oxide released from prodrug in the absence of cysteine
Procedure, shortened: (§1)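 Compound at 10^-4 M final in pH 7.4 buffered water, no thiol, held at 37 °C for 1 h or 24 h. Nitrite was measured by Griess reagent: 10 min at room temperature, absorbance at 540 nm, sodium nitrite standards 10-80 nmol/mL. Reported as percent NO2- (mol/mol) ± SEM.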

[5] = Nitric oxide releasing capability in the absence of cysteine after 24 hr; procedure, shortened: as §1

Row | Molecule | EC50 (Rattus norvegicus [1]; Rattus norvegicus, Aorta) [nM] | % NO2- [2] [M/M] | EC50 (Rattus norvegicus [3]; Rattus norvegicus, Aorta) [nM] | % NO2- [4] [M/M] | % NO2- [5] [M/M] | EC50 (Rattus norvegicus [1]) [nM] | EC50 (Rattus norvegicus [3]) [nM]
1 | NCCOc1no[n+]([O-])c1S(=O)(=O)c1ccccc1 | 46 | 19.7 | 13 | 0 | – | – | –
2 | CN(C)CCSc1no[n+]([O-])c1-c1ccccc1 | 124000 | 2.9 | 48100 | 0 | – | – | –
3 | CN(C)CCSc1c(-c2ccccc2)no[n+]1[O-] | 11500 | 35 | 1550 | 0 | – | – | –
4 | CN(C)CCCOc1no[n+]([O-])c1-c1ccccc1 | 124000 | 3.9 | 14300 | 0 | – | – | –
5 | CN(C)CCSc1c(S(=O)(=O)c2ccccc2)no[n+]1[O-] | 330 | 58.5 | 55.7 | 95.3 | 100 | – | –
6 | CN(C)CCCOc1no[n+]([O-])c1S(=O)(=O)c1ccccc1 | 130 | 20.2 | 30 | 0 | – | – | –
7 | SODIUM NITROPRUSSIDE [listing 1 of 2 here] | – | – | – | – | – | 48.1 | 21.5
8 | SODIUM NITROPRUSSIDE [listing 2 of 2 here] | – | 58 | – | 1.5 | – | – | –
9 | O=[N+]([O-])OCC(CO[N+](=O)[O-])O[N+](=O)[O-] [NITROGLYCERIN] | – | 45 | 22.4 | 0 | – | – | –
10 | CN(C)CCS(=O)(=O)c1c(-c2ccccc2)no[n+]1[O-] | 1010 | 36.3 | 82.6 | 0 | 33 | – | –

More lines, in order of falling EC50 (Rattus norvegicus [1]; Rattus norvegicus, Aorta), values ahead:

Row | EC50 (Rattus norvegicus [1]; Rattus norvegicus, Aorta) [nM] | % NO2- [2] [M/M] | EC50 (Rattus norvegicus [3]; Rattus norvegicus, Aorta) [nM] | % NO2- [4] [M/M] | % NO2- [5] [M/M] | EC50 (Rattus norvegicus [1]) [nM] | EC50 (Rattus norvegicus [3]) [nM] | Molecule
11 | 78000 | 2.8 | 15200 | 0 | – | – | – | NCCSc1no[n+]([O-])c1-c1ccccc1
12 | 68000 | 3.9 | 7350 | 0 | – | – | – | CN(C)CCOc1no[n+]([O-])c1-c1ccccc1
13 | 15000 | 37.9 | 3480 | 4.5 | 56 | – | – | NCCSc1c(-c2ccccc2)no[n+]1[O-]
14 | 3630 | 91.1 | 1030 | 0 | – | – | – | CN(C)CCCOc1c(-c2ccccc2)no[n+]1[O-]
15 | 2220 | 62.9 | 1230 | 6.3 | 97 | – | – | CN(C)CCOc1c(-c2ccccc2)no[n+]1[O-]
16 | 430 | 8.8 | 101 | 0 | – | – | – | CN(C)CCS(=O)(=O)c1no[n+]([O-])c1-c1ccccc1
17 | 350 | 27.9 | 52 | 0 | – | – | – | CN(C)CCSc1no[n+]([O-])c1S(=O)(=O)c1ccccc1
18 | 48 | 58.9 | 4.1 | 0 | – | – | – | CN(C)CCOc1no[n+]([O-])c1S(=O)(=O)c1ccccc1
